# Test results published in ChEMBL document CHEMBL4145521, “Regioselective synthesis of 3,4-diaryl-5-unsubstituted isoxazoles, analogues of natural cytostatic combretastatin A4” (Eur J Med Chem, 2018).
# How the values were obtained:
# Assay type in all cases: functional
# [1] = system: U-251; assay: Cytotoxicity against human U251 cells assessed as cell growth at 100 uM incubated for 48 hrs by sulforhodamine B assay relative to control; conditions: U-251, 48 h, read-out: Activity
# [2] = system: MDA-MB-468; assay: Cytotoxicity against human MDA-MB-468 cells assessed as cell growth at 100 uM incubated for 48 hrs by sulforhodamine B assay relative to control; conditions: MDA-MB-468, 48 h, read-out: Activity
# [3] = system: BT-549; assay: Cytotoxicity against human BT549 cells incubated for 48 hrs by sulforhodamine B assay; conditions: BT-549, 48 h
# [4] = system: RXF 393; assay: Cytotoxicity against human RXF393 cells assessed as cell growth at 0.1 uM incubated for 48 hrs by sulforhodamine B assay relative to control; conditions: RXF 393, 48 h, read-out: Activity
# [5] = system: OVCAR-5; assay: Cytotoxicity against human OVCAR5 cells assessed as cell growth at 1 uM incubated for 48 hrs by sulforhodamine B assay relative to control; conditions: OVCAR-5, 48 h, read-out: Activity
# [6] = system: SK-MEL-2; assay: Cytotoxicity against human SK-MEL-2 cells assessed as cell growth at 10 uM incubated for 48 hrs by sulforhodamine B assay relative to control; conditions: SK-MEL-2, 48 h, read-out: Activity
# [7] = system: KM12; assay: Cytotoxicity against human KM12 cells assessed as cell growth at 10 uM incubated for 48 hrs by sulforhodamine B assay relative to control; conditions: KM12, 48 h, read-out: Activity
# [8] = system: HCT-116; assay: Cytotoxicity against human HCT116 cells assessed as cell growth at 0.01 uM incubated for 48 hrs by sulforhodamine B assay relative to control; conditions: HCT-116, 48 h, read-out: Activity
# [9] = system: HOP-92; assay: Cytotoxicity against human HOP92 cells assessed as cell growth at 0.1 uM incubated for 48 hrs by sulforhodamine B assay relative to control; conditions: HOP-92, 48 h, read-out: Activity
# [10] = system: MDA-MB-231; assay: Cytotoxicity against human MDA-MB-231 cells assessed as cell growth at 100 uM incubated for 48 hrs by sulforhodamine B assay relative to control; conditions: MDA-MB-231, 48 h, read-out: Activity
# [11] = system: NCI-H522; assay: Cytotoxicity against human NCI-H522 cells incubated for 48 hrs by sulforhodamine B assay; conditions: NCI-H522, 48 h
# [12] = system: OVCAR-5; assay: Cytotoxicity against human OVCAR5 cells incubated for 48 hrs by sulforhodamine B assay; conditions: OVCAR-5, 48 h
# [13] = system: HOP-62; assay: Cytotoxicity against human HOP62 cells assessed as cell growth at 10 uM incubated for 48 hrs by sulforhodamine B assay relative to control; conditions: HOP-62, 48 h, read-out: Activity
# [14] = system: CAKI-1; assay: Cytotoxicity against human Caki1 cells assessed as cell growth at 1 uM incubated for 48 hrs by sulforhodamine B assay relative to control; conditions: CAKI-1, 48 h, read-out: Activity
# [15] = system: IGROV-1; assay: Cytotoxicity against human IGROV1 cells incubated for 48 hrs by sulforhodamine B assay; conditions: IGROV-1, 48 h
# [16] = system: K562; assay: Cytotoxicity against human K562 cells assessed as cell growth at 100 uM incubated for 48 hrs by sulforhodamine B assay relative to control; conditions: K562, 48 h, read-out: Activity
# [17] = system: NCI-H322M; assay: Cytotoxicity against human NCI-H322M cells assessed as cell growth at 0.1 uM incubated for 48 hrs by sulforhodamine B assay relative to control; conditions: read-out: Activity
# [18] = system: SNB-75; assay: Cytotoxicity against human SNB75 cells incubated for 48 hrs by sulforhodamine B assay; conditions: SNB-75, 48 h
# [19] = system: ACHN; assay: Cytotoxicity against human ACHN cells assessed as cell growth at 1 uM incubated for 48 hrs by sulforhodamine B assay relative to control; conditions: read-out: Activity
# [20] = system: HL-60(TB); assay: Cytotoxicity against human HL-60(TB) cells incubated for 48 hrs by sulforhodamine B assay; conditions: HL-60, 48 h
# [21] = system: NCI-H23; assay: Cytotoxicity against human NCI-H23 cells assessed as cell growth at 0.01 uM incubated for 48 hrs by sulforhodamine B assay relative to control; conditions: NCI-H23, 48 h, read-out: Activity
# [22] = system: Malme-3M; assay: Cytotoxicity against human MALME-3M cells assessed as cell growth at 0.01 uM incubated for 48 hrs by sulforhodamine B assay relative to control; conditions: read-out: Activity
# [23] = system: K562; assay: Cytotoxicity against human K562 cells assessed as cell growth at 0.01 uM incubated for 48 hrs by sulforhodamine B assay relative to control; conditions: K562, 48 h, read-out: Activity
# [24] = system: LOX IMVI; assay: Cytotoxicity against human LOXIMVI cells assessed as cell growth at 100 uM incubated for 48 hrs by sulforhodamine B assay relative to control; conditions: read-out: Activity
# [25] = system: Hs-578T; assay: Cytotoxicity against human Hs 578T cells assessed as cell growth at 100 uM incubated for 48 hrs by sulforhodamine B assay relative to control; conditions: read-out: Activity
# [26] = system: NCI-H522; assay: Cytotoxicity against human NCI-H522 cells assessed as cell growth at 0.01 uM incubated for 48 hrs by sulforhodamine B assay relative to control; conditions: NCI-H522, 48 h, read-out: Activity
# [27] = system: SW-620; assay: Cytotoxicity against human SW620 cells incubated for 48 hrs by sulforhodamine B assay; conditions: SW-620, 48 h
# [28] = system: Paracentrotus lividus; assay: Antimitotic activity against Paracentrotus lividus embryo assessed as cleavage alteration measured at 2.5 hrs post fertilization by light microscopy
# Method in brief: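 Sea urchin eggs were fertilized with diluted sperm and cultured at room temperature in filtered seawater with paddle agitation (60 rpm), at up to 2000 embryos/mL. The effective threshold concentration causing cleavage alteration, death before hatching or full mitotic arrest was scored in duplicate.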
# [29] = read-out: LC50 (the source's name)
# [30] = read-out: pLC50 (the source's name) (converted)
compound,measurement,setting,value
COc1ccc(-c2nocc2-c2cc(OC)c(OC)c(OC)c2)cc1,growth at 100 µM,[1],-4%
same,growth at 100 µM,[2],-19%
same,GI50,[3]; read-out: GI50,176 nM
same,CC50,[3]; [29],> 100000 nM
same,TGI,[3]; read-out: TGI,18900 nM
same,GI50,[3]; read-out: pGI50 (converted),178 nM
same,CC50,[3]; [30],> 100000 nM
same,TGI,[3]; read-out: pTGI (converted),19100 nM
same,growth at 0.1 µM,[4],86%
same,growth at 1 µM,[5],53%
same,growth at 10 µM,[6],43%
same,growth at 10 µM,[7],6%
same,growth at 0.01 µM,[8],92%
same,growth at 0.1 µM,[9],72%
same,growth at 100 µM,[10],-15%
same,GI50,[11]; read-out: GI50,22.5 nM
same,LC50,[11]; read-out: LC50,> 100000 nM
same,TGI,[11]; read-out: TGI,75.2 nM
same,GI50,[11]; read-out: pGI50 (converted),22.4 nM
same,LC50,[11]; read-out: pLC50 (converted),> 100000 nM
same,TGI,[11]; read-out: pTGI (converted),75.9 nM
same,GI50,[12]; read-out: GI50,1650 nM
same,LC50,[12]; read-out: LC50,> 100000 nM
same,TGI,[12]; read-out: TGI,> 100000 nM
same,GI50,[12]; read-out: pGI50 (converted),1660 nM
same,LC50,[12]; read-out: pLC50 (converted),> 100000 nM
same,TGI,[12]; read-out: pTGI,> 100000 nM
same,growth at 10 µM,[13],35%
same,growth at 1 µM,[14],47%
same,GI50,[15]; read-out: GI50,346 nM
same,CC50,[15]; [29],> 100000 nM
same,TGI,[15]; read-out: TGI,> 100000 nM
same,GI50,[15]; read-out: pGI50 (converted),347 nM
same,CC50,[15]; [30],> 100000 nM
same,TGI,[15]; read-out: pTGI,> 100000 nM
same,growth at 100 µM,[16],4%
same,growth at 0.1 µM,[17],76%
same,GI50,[18]; read-out: GI50,77.2 nM
same,CC50,[18]; [29],> 100000 nM
same,TGI,[18]; read-out: TGI,> 100000 nM
same,GI50,[18]; read-out: pGI50 (converted),77.6 nM
same,CC50,[18]; [30],> 100000 nM
same,TGI,[18]; read-out: pTGI,> 100000 nM
same,growth at 1 µM,[19],52%
same,GI50,[20]; read-out: GI50,48.8 nM
same,CC50,[20]; [29],> 100000 nM
same,TGI,[20]; read-out: TGI,391 nM
same,GI50,[20]; read-out: pGI50 (converted),49 nM
same,CC50,[20]; [30],> 100000 nM
same,TGI,[20]; read-out: pTGI (converted),389 nM
same,growth at 0.01 µM,[21],94%
same,growth at 0.01 µM,[22],86%
same,growth at 0.01 µM,[23],103%
same,growth at 100 µM,[24],-7%
same,growth at 100 µM,[25],10%
same,growth at 0.01 µM,[26],84%
same,GI50,[27]; read-out: GI50,50.9 nM
same,CC50,[27]; [29],> 100000 nM
same,TGI,[27]; read-out: TGI,> 100000 nM
same,GI50,[27]; read-out: pGI50 (converted),51.3 nM
same,CC50,[27]; [30],> 100000 nM
same,TGI,[27]; read-out: pTGI,> 100000 nM
same,EC,[28],0.01 µM
